Results of several laboratories.
Compare with care: the assays were run in different laboratories.
Target: Histamine H1 receptor (HRH1, Homo sapiens, UniProt P35367)
Method: radioligand

effect on	notes	Ki [µM]	SMILES
ligand displacement	cell membranes	1.97	O=C1CCCc2cc(OCc3ccc(OCCCN4CCCCC4)cc3)ccc21
ligand displacement	cell membranes	6.15	O=C1NC(=O)C(c2ccccc2)(c2ccc(OCCCN3CCCCC3)cc2)N1 (stereo not shown)
ligand displacement		0.69	CCc1nc2cc(OCCCCN3CCC(c4cccc(Cl)c4Cl)CC3)ccc2s1
cell-free assay		0.00316	CN1CCC(=C(c2ccccc2)c2ccccc2)CC1
ligand displacement		0.052	CC(C)c1nc2cc(OCCCCN3CCN(c4cccc5c4OCCO5)CC3)ccc2s1
cell-free assay		0.000251	CN1CCC(=C2c3ccccc3CCc3ccccc32)CC1
ligand displacement	cell membranes	1.84	CN(C)c1ccc(/C=C/C=C2\CCc3ccc(OCc4ccc(OCCCN5CCCCC5)cc4)cc3C2=O)cc1
cell-free assay		0.000631	CN1CCC(C2c3ccccc3CCc3ccccc32)CC1
ligand displacement	cell membranes	> 10	Clc1ccc(CCCOCCCN2CCCCC2)cc1
ligand displacement	cell membranes	3.47	O=C1CCCc2cc(OCCCN3CCCCC3)ccc21
cell-free assay		0.002	CN1CCN(C2c3ccccc3C=Cc3ccccc32)CC1
cell-free assay		0.0062	CCCNc1nc2ccccc2n1Cc1ccc(Cl)cc1
ligand displacement	cell membranes	3.72	O=C1CCCc2ccc(OCCCN3CCCCC3)cc21
